# In ChEMBL document CHEMBL1140079, “Discovery of orally bioavailable cathepsin S inhibitors for the reversal of neuropathic pain” (J Med Chem, 2008):
# Active and inactive are the calls of the source.
# Key:
# [1] = molecular target: Cytochrome P450 2D6 (Homo sapiens, UniProt P10635); experiment: Inhibition of CYP2D6 at 10 uM; format: ADME
# Procedure, shortened: (§1)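 Tested against a panel of cytochrome P450 enzymes at a maximum concentration of 10 µM.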
# [2] = tested on: Rattus norvegicus; experiment: Reversal of neuropathic mechanical hyperalgesia in Wistar rat sciatic nerve ligation model assessed as paw withdrawal threshold at 30 mg/kg, po administered twice daily for 5 days after 3 hrs; format: functional
# Procedure, shortened: (§2)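 Partial sciatic nerve ligation in Wistar rats genotyped as 137Gly cathepsin S, with established mechanical hyperalgesia. Oral dosing in 0.5% methylcellulose/water; repeat regimen twice daily for 5 days, paw withdrawal thresholds 3 h post-dose. 6 animals/group; % reversal of hyperalgesia, mean ± SEM; ANOVA with Tukey's HSD versus vehicle.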
# [3] = molecular target: Cathepsin S (Mus musculus, UniProt O70370); experiment: Inhibition of mouse cathepsin S by fluorescence assay
# Procedure, shortened: (§3)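 Recombinant rat cathepsins K, L, S (137Gly and 137Cys forms) and mouse cathepsin S in a fluorescence assay. Substrates: Z-Phe-Arg-MCA for K and L, Z-Leu-Leu-Arg-MCA for S. IC50 reported as means ± SD of three experiments.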
# [4] = molecular target: Cytochrome P450 2C19 (Homo sapiens, UniProt P33261); experiment: Inhibition of CYP2C19 at 10 uM; format: ADME; procedure, shortened: as §1
# [5] = molecular target: Cytochrome P450 2C9 (Homo sapiens, UniProt P11712); experiment: Inhibition of CYP2C9 at 10 uM; format: ADME; procedure, shortened: as §1
# [6] = Terminal elimination half life in Sprague-Dawley rat at 1 mg/kg, iv by LC/MS analysis; format: ADME, organism-based; set-up: dose 1 mg/kg, route intravenous; details: in vivo
# Procedure, shortened: (§4)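 Male Sprague-Dawley rats dosed orally at 3 mg/kg as a suspension and intravenously at 1 mg/kg as a bolus. Plasma levels quantified by LC/MS. Oral AUC and Cmax dose-normalized to 1 mg/kg. Means ± SD of three individual experiments.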
# [7] = molecular target: Cathepsin S (Mus musculus) (UniProt O70370); experiment: Inhibition of cathepsin S-mediated proteolytic cleavage of MHC2 associated invariant chain in mouse splenocytes assessed as induction of accumulation of lip10; format: cell-based
# [8] = molecular target: T1, Procathepsin L (Rattus norvegicus, UniProt P07154); experiment: Inhibition of rat cathepsin L by fluorescence assay; procedure, shortened: as §3
# T1 sequence (P07154 whole entry): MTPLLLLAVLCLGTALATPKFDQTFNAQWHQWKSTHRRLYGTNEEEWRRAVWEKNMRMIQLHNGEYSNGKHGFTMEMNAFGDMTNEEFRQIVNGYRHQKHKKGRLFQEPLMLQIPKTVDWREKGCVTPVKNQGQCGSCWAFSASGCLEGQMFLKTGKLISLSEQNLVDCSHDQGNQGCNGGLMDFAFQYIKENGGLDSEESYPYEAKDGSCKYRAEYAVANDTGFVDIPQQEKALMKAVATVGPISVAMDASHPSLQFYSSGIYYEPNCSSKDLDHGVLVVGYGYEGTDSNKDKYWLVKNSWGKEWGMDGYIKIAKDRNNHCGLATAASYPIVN
# [9] = molecular target: Cathepsin S (Homo sapiens, UniProt P25774); experiment: Inhibition of human recombinant cathepsin S by fluorescence assay
# Procedure, shortened: (§5)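 Recombinant human enzymes in a fluorescence assay; substrate Z-Phe-Arg-MCA for cathepsins K and L, Z-Leu-Leu-Arg-MCA for cathepsin S. Means of two experiments, each run in duplicate; individual points within a 2-fold range of each other.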
# [10] = species: Rattus norvegicus; experiment: Selectivity for rat cathepsin S glycine 137 mutant over rat cathepsin L
# Procedure, shortened: (§6)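 Recombinant rat cathepsins in a fluorescence assay with MCA substrates: Z-Leu-Leu-Arg-MCA for cathepsin S (137Gly form), Z-Phe-Arg-MCA for K and L, and Z-Arg-Arg-MCA for B. IC50 values were taken as means ± SD of three experiments, and selectivity was compared from the IC50 values against the S enzyme and each other cathepsin.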
# [11] = species: Rattus norvegicus; experiment: Selectivity for rat cathepsin S glycine 137 mutant over rat cathepsin B; procedure, shortened: as §6
# [12] = molecular target: T2, Cytochrome P450 1A2 (Homo sapiens, UniProt P05177); experiment: Inhibition of CYP1A2 at 10 uM; format: ADME; procedure, shortened: as §1
# T2 sequence (P05177 whole entry): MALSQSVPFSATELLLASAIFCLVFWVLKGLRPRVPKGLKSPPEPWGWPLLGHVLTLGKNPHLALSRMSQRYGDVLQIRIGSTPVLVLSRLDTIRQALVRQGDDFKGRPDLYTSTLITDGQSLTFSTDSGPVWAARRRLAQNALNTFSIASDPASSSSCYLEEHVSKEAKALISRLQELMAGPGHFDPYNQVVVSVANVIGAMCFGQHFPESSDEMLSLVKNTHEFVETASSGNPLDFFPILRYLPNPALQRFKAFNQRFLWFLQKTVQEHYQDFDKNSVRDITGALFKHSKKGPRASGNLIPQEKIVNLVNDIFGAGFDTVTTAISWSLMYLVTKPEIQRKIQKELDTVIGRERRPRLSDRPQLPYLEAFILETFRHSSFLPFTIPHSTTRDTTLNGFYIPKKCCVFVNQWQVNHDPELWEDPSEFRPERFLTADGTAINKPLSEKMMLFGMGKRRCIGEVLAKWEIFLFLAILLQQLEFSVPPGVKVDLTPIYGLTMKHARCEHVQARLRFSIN
# [13] = Cmax in Sprague-Dawley rat at 3 mg/kg, po by LC/MS analysis; format: ADME, organism-based; set-up: dose 3 mg/kg, route oral; details: in vivo; procedure, shortened: as §4
# [14] = Bioavailability in Sprague-Dawley rat at 1 mg/kg, iv and 3 mg/kg, po by LC/MS analysis; format: ADME, organism-based; details: in vivo; procedure, shortened: as §4
# [15] = molecular target: Cytochrome P450 3A4 (Homo sapiens, UniProt P08684); experiment: Inhibition of CYP3A4 at 10 uM; format: ADME; procedure, shortened: as §1
# [16] = molecular target: T3, Cathepsin K (Homo sapiens, UniProt P43235); experiment: Inhibition of human recombinant cathepsin K by fluorescence assay; procedure, shortened: as §5
# T3 sequence (P43235 whole entry): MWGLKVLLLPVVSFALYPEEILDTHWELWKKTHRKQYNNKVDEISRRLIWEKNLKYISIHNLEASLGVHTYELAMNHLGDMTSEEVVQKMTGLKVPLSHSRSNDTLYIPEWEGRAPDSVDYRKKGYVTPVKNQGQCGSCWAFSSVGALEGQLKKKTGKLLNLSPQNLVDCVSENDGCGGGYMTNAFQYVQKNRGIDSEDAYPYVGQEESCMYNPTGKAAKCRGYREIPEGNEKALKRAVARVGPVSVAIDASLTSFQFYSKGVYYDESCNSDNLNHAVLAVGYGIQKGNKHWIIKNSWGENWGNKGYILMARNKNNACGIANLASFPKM
# [17] = molecular target: T4, Cathepsin K (Rattus norvegicus, UniProt O35186); experiment: Inhibition of rat cathepsin K by fluorescence assay; procedure, shortened: as §3
# T4 sequence (O35186 whole entry): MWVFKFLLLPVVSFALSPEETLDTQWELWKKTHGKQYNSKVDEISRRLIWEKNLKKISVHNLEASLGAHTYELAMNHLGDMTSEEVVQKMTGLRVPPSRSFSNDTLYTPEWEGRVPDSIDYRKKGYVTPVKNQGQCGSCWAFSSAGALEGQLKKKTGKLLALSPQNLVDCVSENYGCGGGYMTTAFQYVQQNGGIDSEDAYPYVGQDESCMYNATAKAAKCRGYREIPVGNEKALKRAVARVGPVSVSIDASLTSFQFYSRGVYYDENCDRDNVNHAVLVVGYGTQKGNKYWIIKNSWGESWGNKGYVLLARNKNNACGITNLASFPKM
# [18] = Inhibition of rat cathepsin S glycine 137 mutant by fluorescence assay; procedure, shortened: as §3
# [19] = tested on: Rattus norvegicus; experiment: Reversal of neuropathic mechanical hyperalgesia in Wistar rat sciatic nerve ligation model with cathepsin S glycine 137 mutation at 100 mg/kg, po; format: functional; procedure, shortened: as §2
# [20] = species: Rattus norvegicus; experiment: Selectivity for rat cathepsin S glycine 137 mutant over rat cathepsin K; procedure, shortened: as §6
# [21] = molecular target: Procathepsin L (Homo sapiens, UniProt P07711); experiment: Inhibition of human recombinant cathepsin L by fluorescence assay; procedure, shortened: as §5
# [22] = Volume of distribution in Sprague-Dawley rat at 1 mg/kg, iv and 3 mg/kg, po by LC/MS analysis; format: ADME, organism-based; details: in vivo; procedure, shortened: as §4
# [23] = Plasma clearance in Sprague-Dawley rat at 1 mg/kg, iv and 3 mg/kg, po by LC/MS analysis; format: ADME, organism-based; procedure, shortened: as §4
# [24] = Inhibition of rat cathepsin S cysteine 137 mutant by fluorescence assay; procedure, shortened: as §3
# [25] = Genotoxicity in liver S9 fraction by Ames test; format: toxicity, subcellular
# Procedure, shortened: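 Standard Ames test run with liver S9 enzyme.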
# [26] = species: Rattus norvegicus; experiment: Reversal of neuropathic mechanical hyperalgesia in Wistar rat sciatic nerve ligation model with cathepsin S glycine 137 mutation; format: functional, organism-based; procedure, shortened: as §2
# [27] = species: Homo sapiens; experiment: Selectivity for human recombinant cathepsin S over human cathepsin H
# [28] = species: Homo sapiens; experiment: Selectivity for human recombinant cathepsin S over human cathepsin B
# [29] = molecular target: Dipeptidyl peptidase 1 (Homo sapiens, UniProt P53634); experiment: Inhibition of human cathepsin C
# [30] = molecular target: Cathepsin S (Mus musculus) (UniProt O70370); experiment: Inhibition of cathepsin S-mediated proteolytic cleavage of MHC2 associated invariant chain in mouse splenocytes assessed as induction of accumulation of lip10 at 1 µM
# [31] = molecular target: T5, Pro-cathepsin H (Homo sapiens, UniProt P09668); experiment: Inhibition of human cathepsin H
# T5 sequence (P09668 whole entry): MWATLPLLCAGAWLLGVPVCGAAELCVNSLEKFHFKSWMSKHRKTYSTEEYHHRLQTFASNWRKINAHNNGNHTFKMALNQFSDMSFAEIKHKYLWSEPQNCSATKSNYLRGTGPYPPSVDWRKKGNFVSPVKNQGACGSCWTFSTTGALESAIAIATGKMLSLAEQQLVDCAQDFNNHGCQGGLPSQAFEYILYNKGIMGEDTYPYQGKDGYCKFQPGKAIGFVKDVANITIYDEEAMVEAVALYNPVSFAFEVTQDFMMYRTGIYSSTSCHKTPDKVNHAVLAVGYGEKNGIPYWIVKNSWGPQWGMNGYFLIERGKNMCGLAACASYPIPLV
# [32] = species: Homo sapiens; experiment: Selectivity for human recombinant cathepsin S over human cathepsin C
# [33] = Inhibition of human cathepsin X
# [34] = species: Homo sapiens; experiment: Selectivity for human recombinant cathepsin S over human cathepsin X
# [35] = species: Rattus norvegicus; experiment: Reversal of neuropathic mechanical hyperalgesia in Wistar rat sciatic nerve ligation model with cathepsin S cysteine 137 mutation; format: functional, organism-based
# [36] = molecular target: Cathepsin B (Homo sapiens, UniProt P07858); experiment: Inhibition of human cathepsin B
# Chain of Cathepsin S (Homo sapiens, UniProt P25774) (P25774 whole entry): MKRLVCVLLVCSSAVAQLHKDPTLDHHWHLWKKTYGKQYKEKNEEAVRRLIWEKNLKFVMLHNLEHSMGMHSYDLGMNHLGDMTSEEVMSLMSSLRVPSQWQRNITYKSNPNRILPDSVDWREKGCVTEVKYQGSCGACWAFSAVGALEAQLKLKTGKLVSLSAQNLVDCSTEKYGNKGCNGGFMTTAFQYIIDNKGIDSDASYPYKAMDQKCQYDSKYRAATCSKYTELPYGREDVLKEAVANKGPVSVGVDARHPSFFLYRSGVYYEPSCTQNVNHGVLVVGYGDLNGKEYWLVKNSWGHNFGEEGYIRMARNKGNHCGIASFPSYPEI
# Chain of Procathepsin L (Homo sapiens, UniProt P07711) (P07711 whole entry): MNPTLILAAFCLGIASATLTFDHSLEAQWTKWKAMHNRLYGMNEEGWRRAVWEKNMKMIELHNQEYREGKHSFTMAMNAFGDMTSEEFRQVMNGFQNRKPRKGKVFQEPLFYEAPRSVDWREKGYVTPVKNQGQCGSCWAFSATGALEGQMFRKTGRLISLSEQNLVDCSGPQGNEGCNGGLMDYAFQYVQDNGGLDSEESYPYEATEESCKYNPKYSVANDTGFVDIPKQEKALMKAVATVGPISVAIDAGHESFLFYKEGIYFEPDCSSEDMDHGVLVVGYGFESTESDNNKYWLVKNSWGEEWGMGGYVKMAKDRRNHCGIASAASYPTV
# Chain of Cytochrome P450 3A4 (P08684 whole entry): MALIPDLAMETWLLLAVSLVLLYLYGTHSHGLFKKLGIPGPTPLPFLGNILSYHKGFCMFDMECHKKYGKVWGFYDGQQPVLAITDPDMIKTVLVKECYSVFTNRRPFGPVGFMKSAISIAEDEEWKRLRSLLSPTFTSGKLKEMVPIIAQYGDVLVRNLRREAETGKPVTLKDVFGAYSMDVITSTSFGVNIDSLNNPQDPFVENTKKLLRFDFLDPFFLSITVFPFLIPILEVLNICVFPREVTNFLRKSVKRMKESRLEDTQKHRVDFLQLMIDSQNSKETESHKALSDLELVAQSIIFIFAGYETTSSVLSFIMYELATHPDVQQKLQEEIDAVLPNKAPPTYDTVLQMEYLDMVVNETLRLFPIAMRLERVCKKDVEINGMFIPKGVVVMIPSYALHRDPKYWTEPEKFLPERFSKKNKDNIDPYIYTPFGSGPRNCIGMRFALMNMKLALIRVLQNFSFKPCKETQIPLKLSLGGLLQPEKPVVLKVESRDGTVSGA
# Chain of Cytochrome P450 2C19 (P33261 whole entry): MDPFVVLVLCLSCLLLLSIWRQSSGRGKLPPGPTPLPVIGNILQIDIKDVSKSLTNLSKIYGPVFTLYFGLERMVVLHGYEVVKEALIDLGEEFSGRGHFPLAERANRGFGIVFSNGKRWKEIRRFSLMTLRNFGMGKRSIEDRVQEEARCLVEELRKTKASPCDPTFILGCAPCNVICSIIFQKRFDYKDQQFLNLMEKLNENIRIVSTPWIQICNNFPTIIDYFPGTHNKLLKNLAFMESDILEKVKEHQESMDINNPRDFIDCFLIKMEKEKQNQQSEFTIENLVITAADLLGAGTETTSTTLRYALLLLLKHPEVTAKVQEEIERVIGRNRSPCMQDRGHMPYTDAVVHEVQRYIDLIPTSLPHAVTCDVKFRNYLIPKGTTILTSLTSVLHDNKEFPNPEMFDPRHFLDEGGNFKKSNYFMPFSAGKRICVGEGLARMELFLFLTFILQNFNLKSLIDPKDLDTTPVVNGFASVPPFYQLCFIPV
# Chain of Cytochrome P450 2C9 (P11712 whole entry): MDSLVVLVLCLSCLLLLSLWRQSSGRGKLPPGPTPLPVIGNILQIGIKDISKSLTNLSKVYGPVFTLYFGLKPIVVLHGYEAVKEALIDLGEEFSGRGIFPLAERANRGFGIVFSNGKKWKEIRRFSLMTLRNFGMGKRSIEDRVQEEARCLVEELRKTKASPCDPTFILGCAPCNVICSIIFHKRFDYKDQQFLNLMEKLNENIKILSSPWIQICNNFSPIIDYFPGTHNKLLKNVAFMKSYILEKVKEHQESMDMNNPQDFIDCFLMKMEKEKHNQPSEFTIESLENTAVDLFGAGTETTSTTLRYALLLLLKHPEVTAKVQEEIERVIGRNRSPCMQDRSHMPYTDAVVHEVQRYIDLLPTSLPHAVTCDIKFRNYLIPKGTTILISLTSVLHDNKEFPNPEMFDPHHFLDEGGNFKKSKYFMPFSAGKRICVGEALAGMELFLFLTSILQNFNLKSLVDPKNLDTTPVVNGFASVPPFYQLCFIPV
# Chain of Cytochrome P450 2D6 (P10635 whole entry): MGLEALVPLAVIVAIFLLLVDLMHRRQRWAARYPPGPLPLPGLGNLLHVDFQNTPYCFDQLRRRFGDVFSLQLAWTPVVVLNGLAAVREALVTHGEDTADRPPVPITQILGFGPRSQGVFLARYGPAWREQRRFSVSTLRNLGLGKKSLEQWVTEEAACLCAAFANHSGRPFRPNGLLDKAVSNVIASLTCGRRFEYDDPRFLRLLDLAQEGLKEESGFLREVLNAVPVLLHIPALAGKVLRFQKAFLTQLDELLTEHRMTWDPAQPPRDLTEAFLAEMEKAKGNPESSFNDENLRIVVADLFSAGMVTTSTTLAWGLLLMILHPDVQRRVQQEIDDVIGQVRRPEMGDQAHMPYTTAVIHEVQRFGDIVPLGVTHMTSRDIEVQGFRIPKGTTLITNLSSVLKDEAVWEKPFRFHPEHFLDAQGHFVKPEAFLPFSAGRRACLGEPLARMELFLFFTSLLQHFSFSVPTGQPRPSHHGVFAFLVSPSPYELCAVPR
# Chain of Dipeptidyl peptidase 1 (P53634 25-134 limits assumed): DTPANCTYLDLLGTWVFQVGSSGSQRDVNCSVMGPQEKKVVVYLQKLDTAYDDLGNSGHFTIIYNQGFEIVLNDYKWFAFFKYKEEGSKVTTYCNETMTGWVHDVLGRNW
# Chain of Dipeptidyl peptidase 1 (P53634 231-394 limits assumed): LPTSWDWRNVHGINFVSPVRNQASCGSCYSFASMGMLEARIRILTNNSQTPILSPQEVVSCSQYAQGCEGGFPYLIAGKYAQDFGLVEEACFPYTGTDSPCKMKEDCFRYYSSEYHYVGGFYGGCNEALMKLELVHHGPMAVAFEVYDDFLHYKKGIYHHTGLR
# Chain of Dipeptidyl peptidase 1 (P53634 395-463 limits assumed): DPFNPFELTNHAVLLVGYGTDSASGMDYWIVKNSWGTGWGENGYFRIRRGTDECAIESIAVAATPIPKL
Activity [1],IC50 [3],Activity [4],Activity [5],half-life [6],Activity [7],IC50 [8],IC50 [9],Activity [10],Activity [11],Activity [12],Cmax [13],bioavailability [14],Activity [15],IC50 [16],IC50 [17],IC50 [18],Activity [20],IC50 [21],SMILES,Activity [2],further results
Not Active,0.014 µM,Not Active,Not Active,1.7 h,Dose-dependent effect,> 10 µM,0.018 µM,> 100,> 100,Not Active,30 nM,24%,Not Active,5.9 µM,> 10 µM,0.012 µM,> 100,6.8 µM,CC(=O)N1CCN(c2ccc(OCc3cc4cnc(C#N)nc4n3CCC3CCCCC3)c(F)c2)CC1,63%,Activity [19]: 54%; Vd [22]: 5.7 L/kg; clearance [23]: 45 mL/min/kg; IC50 [24]: > 10 µM; Activity [25]: Non-toxic
Not Active,0.02 µM,Not Active,Not Active,0.7 h,Dose-dependent effect,> 10 µM,0.01 µM,> 100,> 100,Not Active,37 nM,21%,Not Active,5.4 µM,> 10 µM,0.028 µM,> 100,6.2 µM,CC(=O)N1CCN(c2ccc(OCc3cc4cnc(C#N)nc4n3CCC3CCC(F)(F)CC3)cc2)CC1,40%,Activity [26]: Dose-dependent effect; Activity [27]: > 100; Ki [9]: 0.004 µM; Activity [28]: > 100; Ki [29]: > 10 µM; Activity [30]: Active; Ki [31]: > 10 µM; Activity [32]: > 100; Ki [33]: 0.65 µM; Activity [34]: > 100; Activity [35]: inactive; Vd [22]: 3.7 L/kg; IC50 [36]: > 30 µM; clearance [23]: 51.7 mL/min/kg; IC50 [24]: > 10 µM; Activity [25]: Non-toxic
,,,,,,,0.017 µM,,,,,,,> 1 µM,,,,> 1 µM,CC(=O)N1CCN(c2ccc(OCc3cc4cnc(C#N)nc4n3CCc3ccc(Cl)cc3)cc2)CC1,,
,,,,,,,0.009 µM,,,,,,,> 1 µM,,,,> 1 µM,CC(=O)N1CCN(c2ccc(OCc3cc4cnc(C#N)nc4n3CCC3CCCCC3)cc2F)CC1,,
